Experimental data from ChEMBL document CHEMBL1641429, “Synthesis and xanthine oxidase inhibitory activity of 7-methyl-2-(phenoxymethyl)-5H-[1,3,4]thiadiazolo[3,2-a]pyrimidin-5-one derivatives” (Bioorg Med Chem, 2011).

What was measured:
[1] = Inhibition of microbial xanthine oxidase by spectrophotometry
In short: (§1)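 Enzyme source: for line 2, supernatant of centrifuged rat liver homogenate stored at −80 °C; for line 1, commercial microbial XO run the same way. Mix of 50 mM potassium phosphate pH 7.5, 0.3 mM EDTA and enzyme. Reaction started with xanthine substrate plus test compound. Protein by Lowry, BSA standard.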

[2] = biological target: Xanthine dehydrogenase/oxidase (Rattus norvegicus, UniProt P22985); assay: Inhibition of rat liver xanthine oxidase by spectrophotometry
In short: as §1, with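 “compound. Uric acid read at 292 nm at 10 min intervals, ambient temperature. % inhibition versus control without compound; triplicates.” for “compound.”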

[3] = biological target: Xanthine dehydrogenase/oxidase (Bos taurus, UniProt P80457); assay: Inhibition of bovine milk xanthine oxidase by spectrophotometry
Sequence of Xanthine dehydrogenase/oxidase (Bos taurus, UniProt P80457) (P80457 whole entry): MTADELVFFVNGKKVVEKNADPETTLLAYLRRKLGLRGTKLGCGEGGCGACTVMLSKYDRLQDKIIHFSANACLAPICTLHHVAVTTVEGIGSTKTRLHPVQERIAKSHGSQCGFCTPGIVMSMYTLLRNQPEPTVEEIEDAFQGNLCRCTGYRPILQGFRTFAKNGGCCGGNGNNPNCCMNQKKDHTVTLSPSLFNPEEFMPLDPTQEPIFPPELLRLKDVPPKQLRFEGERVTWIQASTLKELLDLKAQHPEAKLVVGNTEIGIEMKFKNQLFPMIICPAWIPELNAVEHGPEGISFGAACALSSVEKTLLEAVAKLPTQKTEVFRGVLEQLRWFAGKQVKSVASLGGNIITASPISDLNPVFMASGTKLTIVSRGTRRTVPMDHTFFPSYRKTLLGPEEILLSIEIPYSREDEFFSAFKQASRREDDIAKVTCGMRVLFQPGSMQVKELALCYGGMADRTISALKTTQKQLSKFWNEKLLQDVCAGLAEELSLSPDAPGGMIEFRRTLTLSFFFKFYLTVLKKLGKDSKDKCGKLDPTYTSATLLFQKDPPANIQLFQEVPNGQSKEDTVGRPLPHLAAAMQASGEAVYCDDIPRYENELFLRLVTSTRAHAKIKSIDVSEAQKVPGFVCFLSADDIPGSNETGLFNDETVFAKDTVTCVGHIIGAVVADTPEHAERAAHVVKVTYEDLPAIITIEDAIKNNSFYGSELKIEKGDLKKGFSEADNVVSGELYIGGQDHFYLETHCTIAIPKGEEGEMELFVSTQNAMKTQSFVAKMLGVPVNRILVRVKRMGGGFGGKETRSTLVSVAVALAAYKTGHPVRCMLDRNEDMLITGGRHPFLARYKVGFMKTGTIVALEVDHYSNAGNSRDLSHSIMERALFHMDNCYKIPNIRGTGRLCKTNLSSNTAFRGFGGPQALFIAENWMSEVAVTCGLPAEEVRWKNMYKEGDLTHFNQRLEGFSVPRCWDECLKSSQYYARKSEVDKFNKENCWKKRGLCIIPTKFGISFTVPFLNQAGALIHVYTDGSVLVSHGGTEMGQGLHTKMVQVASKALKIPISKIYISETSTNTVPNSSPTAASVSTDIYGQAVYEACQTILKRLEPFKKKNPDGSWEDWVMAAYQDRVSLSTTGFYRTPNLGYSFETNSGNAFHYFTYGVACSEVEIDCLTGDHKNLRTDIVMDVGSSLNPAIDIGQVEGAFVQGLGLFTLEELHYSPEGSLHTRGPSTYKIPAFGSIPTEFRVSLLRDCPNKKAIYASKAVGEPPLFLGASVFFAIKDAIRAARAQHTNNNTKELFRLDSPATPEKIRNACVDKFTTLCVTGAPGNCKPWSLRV

Sequence of Xanthine dehydrogenase/oxidase (Rattus norvegicus, UniProt P22985) (P22985 whole entry): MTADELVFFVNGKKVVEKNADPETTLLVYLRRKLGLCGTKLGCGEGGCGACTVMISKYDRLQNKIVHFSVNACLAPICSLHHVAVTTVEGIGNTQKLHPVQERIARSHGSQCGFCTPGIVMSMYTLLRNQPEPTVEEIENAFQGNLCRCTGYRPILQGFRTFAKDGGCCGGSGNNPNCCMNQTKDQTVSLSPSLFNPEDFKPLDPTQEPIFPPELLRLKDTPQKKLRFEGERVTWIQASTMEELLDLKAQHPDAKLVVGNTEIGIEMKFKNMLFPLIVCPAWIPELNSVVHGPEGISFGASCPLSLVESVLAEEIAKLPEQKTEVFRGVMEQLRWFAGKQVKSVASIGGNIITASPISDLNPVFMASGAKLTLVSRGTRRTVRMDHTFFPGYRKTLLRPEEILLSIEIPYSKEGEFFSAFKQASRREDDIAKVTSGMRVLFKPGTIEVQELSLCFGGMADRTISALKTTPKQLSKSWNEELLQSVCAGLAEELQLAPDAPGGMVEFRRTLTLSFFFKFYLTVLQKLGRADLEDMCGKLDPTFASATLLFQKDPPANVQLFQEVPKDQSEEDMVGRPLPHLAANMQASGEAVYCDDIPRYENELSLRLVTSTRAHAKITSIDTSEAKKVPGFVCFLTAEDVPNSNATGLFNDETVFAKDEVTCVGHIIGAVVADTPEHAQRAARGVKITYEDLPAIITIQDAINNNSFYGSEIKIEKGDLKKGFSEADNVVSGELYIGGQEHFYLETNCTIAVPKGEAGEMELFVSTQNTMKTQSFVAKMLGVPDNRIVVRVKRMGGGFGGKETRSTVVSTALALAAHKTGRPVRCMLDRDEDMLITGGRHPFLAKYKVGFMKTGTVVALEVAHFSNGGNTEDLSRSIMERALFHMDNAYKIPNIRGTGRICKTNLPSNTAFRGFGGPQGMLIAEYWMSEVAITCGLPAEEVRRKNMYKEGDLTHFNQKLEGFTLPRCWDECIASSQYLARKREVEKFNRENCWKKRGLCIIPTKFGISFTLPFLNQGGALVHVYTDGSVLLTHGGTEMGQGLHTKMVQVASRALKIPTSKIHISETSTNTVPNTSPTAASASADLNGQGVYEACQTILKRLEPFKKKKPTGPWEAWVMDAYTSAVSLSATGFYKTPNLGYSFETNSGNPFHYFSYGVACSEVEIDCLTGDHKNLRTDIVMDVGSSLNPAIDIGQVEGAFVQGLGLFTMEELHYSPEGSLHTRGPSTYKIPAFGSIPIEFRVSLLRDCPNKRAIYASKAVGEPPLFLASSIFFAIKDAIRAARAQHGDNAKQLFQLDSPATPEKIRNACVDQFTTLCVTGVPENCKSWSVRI

IC50 [1] | IC50 [2] | IC50 [3] | Compound
423 nM | 449 nM | 461 nM | Cc1cc(=O)n2nc(COc3ccc(Cl)cc3)sc2n1
– | 6180 nM | – | Cc1cc(=O)n2nc(COc3cccc(Cl)c3)sc2n1
– | 555 nM | – | Cc1cc(=O)n2nc(COc3ccccc3)sc2n1
– | 2560 nM | – | Cc1cc(=O)n2nc(COc3cccc(Br)c3)sc2n1
– | 2030 nM | 2500 nM | Cc1cc(=O)n2nc(COc3ccc([N+](=O)[O-])cc3)sc2n1
1730 nM | 1760 nM | 1800 nM | Cc1ccc(OCc2nn3c(=O)cc(C)nc3s2)c(C)c1
– | 590 nM | – | Cc1cc(=O)n2nc(COc3ccccc3F)sc2n1
834 nM | 1020 nM | – | Cc1ccc(OCc2nn3c(=O)cc(C)nc3s2)cc1
1110 nM | 1070 nM | 1030 nM | Cc1cccc(OCc2nn3c(=O)cc(C)nc3s2)c1
– | 413 nM | 603 nM | Cc1cc(=O)n2nc(COc3ccccc3Br)sc2n1
2240 nM | – | – | Cc1cc(=O)n2nc(COc3ccc(F)cc3)sc2n1
1820 nM | 1830 nM | 1650 nM | Cc1cc(=O)n2nc(COc3ccccc3Cl)sc2n1
1660 nM | 1980 nM | – | Cc1cc(=O)n2nc(COc3cccc(F)c3)sc2n1
596 nM | 623 nM | 634 nM | Cc1cc(=O)n2nc(COc3ccc(Cl)c(C)c3)sc2n1
269 nM | 289 nM | 269 nM | COc1ccc(OCc2nn3c(=O)cc(C)nc3s2)cc1
346 nM | 362 nM | 326 nM | Cc1cc(=O)n2nc(COc3ccccc3C)sc2n1
